Compound activity from PubChem BioAssay.
Hits are enriched below; roughly 4.3% of the tested compounds scored in any of these assays.
MC4R antag cAMP: blocks human MC4R cAMP signaling | inhibition, % at 6.5 µM | MC4R-expressing cells, MTII-stimulated cAMP, LANCE TR-FRET | 0.48% of 360,000 active;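 active means inhibition above its plate's cutoff, the mean of tested wells on that plate plus 3 SD, cut at about 29% in these data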;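 further: 0% = Melanotan II alone and 100% = Melanotan II plus saturating MCL0020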
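material = U2OS cells stably expressing human melanocortin 4 receptor (MC4R) | also added = Melanotan II challenge | dosing = single nominal compound dose of 6.5 µM | detection = TR-FRET with Eu-cAMP and labeled anti-cAMP, 671 nm | replication = singlicate | timing = compound 30 min, challenge 1 h, detection 1 h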
B2AR ag: activates human beta-2 adrenergic receptor causing internalization; Am2.2-beta2AR cells, FAP receptor internalization, flow cytometry; response, % (concentration not given with the values); 0.43% of 340,000 active; AID 504454;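 active means response above a set limit, near 3 SD of response in nonfluorescent compounds, cut at about 42% in these data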
TAAR1 antag: human TAAR1 antagonism. Q96RJ0. CHO RD-HGA16 TAAR1, Fluo-8 calcium fluorescence, antagonist. inhibition, % at 3 µM. 1.5% of 360,000 active. AID 624466;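 active means inhibition above a per-plate cutoff, the mean inhibition of test compounds on that plate plus 3 SD, cut at about 49% in these data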;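 further: 0% = DMSO plus EC80 beta-PEA response and 100% = DMSO alone without agonist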
Target sequence (Q96RJ0 whole entry, looked up): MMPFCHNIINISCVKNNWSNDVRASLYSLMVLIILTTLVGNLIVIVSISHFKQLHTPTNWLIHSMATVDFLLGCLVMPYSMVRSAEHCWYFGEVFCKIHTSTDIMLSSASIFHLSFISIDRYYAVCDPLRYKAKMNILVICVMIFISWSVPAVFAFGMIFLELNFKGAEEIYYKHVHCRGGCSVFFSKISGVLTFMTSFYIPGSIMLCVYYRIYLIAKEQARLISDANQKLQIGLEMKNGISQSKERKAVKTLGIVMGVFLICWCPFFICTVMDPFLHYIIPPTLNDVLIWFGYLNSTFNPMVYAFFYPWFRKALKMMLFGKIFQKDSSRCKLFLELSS
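Test system – hTAAR1-expressing CHO RD-HGA16 cells, Gα16-coupled · Also added – β-PEA at EC80 concentration, post-compound challenge · Compound – 3 µM, single point · Incubation – dye loading 75 min at 37 °C, then 30 min room temperature · Measured by – Fluo-8 intracellular calcium dye fluorescence, real-time kinetic reads · Benchmarks – vehicle and agonist controls · Replicates – singlicate, one well per test compound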
m5-HT2A agonist: mouse HTR2A agonism via beta-arrestin recruitment; P35363; CHO-K1 mHTR2A beta-arrestin complementation, luminescence; percent of 30 µM serotonin response; activation, % at 7.6 µM; 0.66% of 360,000 active;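 active means activation above a run cutoff, the mean activation of all tested compounds plus 3 SD, cut at about 14% in these data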;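 further: 0% = plate median of compound wells and 100% = 30 µM serotonin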
MC4R barr agon: human MC4R agonism via beta-arrestin. P32245. U2OS MC4R beta-arrestin complementation, luminescence; percent of melanotan II response, DMSO zero. activation, % at 8.9 µM. 0.98% of 360,000 active. AID 540308;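 active means activation above a per-plate cutoff, the mean activation of sample wells on that plate plus 3 SD, cut at about 8% in these data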
TAAR1 ag: human TAAR1 agonism | Q96RJ0 | CHO RD-HGA16 TAAR1, Fluo-8 calcium fluorescence; vehicle wells 0%, saturating PEA agonist 100% | activation, % at 3 µM | 0.99% of 360,000 active;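 active means activation above the mean activation of all test compounds in the run plus 3 SD, cut at about 38% in these data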
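Test system: RD-HGA16 (CHO) cells co-expressing Gα16 and hTAAR1 | Doses: Single dose, 3 µM | Schedule: 17-24 h seeding, 75 min 37 °C dye, 30 min RT | Evaluation: % activation from peak over basal fluorescence ratio, DMSO-to-PEA scaled | Technique: Kinetic Fluo-8 calcium fluorescence | Benchmarks: Low control DMSO, high control PEA (EC100)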
OPRM1 ag: counter-screen for mouse HTR2A agonists: human mu opioid receptor agonists. AID 624380. shares compounds with m5-HT2A agonist. U2OS OPRM1 beta-arrestin PathHunter, luminescence; DMSO 0%, DAMGO 9.3 µM 100%. activation, % at 9.3 µM. 5.3% of 2,300 active;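 active means mean activation above the mean of DMSO-only wells plus 3 SD, cut at about 0.5% in these data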
m5-HT2A ag conf: mouse HTR2A agonism confirmed; AID 624381; activation, % at 7.6 µM; CHO-K1 PathHunter beta-arrestin recruitment, luminescence; DMSO 0%, 30 µM serotonin 100%; 19% of 2,300 active; shares compounds with m5-HT2A agonist;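 active means mean activation across triplicates above the hit threshold derived in the original primary screen, cut at about 15% in these data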
An asterisk follows results filed as active; / = no result shown.

SMILES	MC4R antag cAMP	B2AR ag	TAAR1 antag	m5-HT2A agonist	MC4R barr agon	TAAR1 ag	OPRM1 ag	m5-HT2A ag conf
Cc1ccccc1CS(=O)(=O)Cc1ccc(C(=O)NC2CCCCC2)o1	0	10	6	-3	-1	2	/	/
Cc1ccc(NC(=O)CN(C)S(=O)(=O)c2ccc(Cl)s2)c(O)c1	-7	3	3	18*	0	1	-1	-1
CCOC(=O)C(NC(=O)CC)(Nc1ccccc1)C(F)(F)F (centres undefined)	2	4	-35	0	-2	2	/	/
CCOc1ccc(OCC(=O)N2CCC3(CC2)CC(=O)c2ccccc2O3)cc1	-1	4	-40	19*	0	4	0	2
O=C(Nc1cccc2c1CCCC2)c1ccc(Cl)c([N+](=O)[O-])c1	19	-8	9	2	2	15	/	/
Cc1nnc(-n2cccc2)s1	/	/	3	/	/	1	/	/
CCOC(=O)c1c(S(=O)(=O)NCC(=O)N2CCN(c3ccc(F)cc3)CC2)c(C)n(C)c1C	7	8	-14	0	4	1	/	/
Cc1cn(CCOc2ccc(Cl)cc2)c(=O)[nH]c1=O	-1	3	-10	17*	2	0	-1	-4
CC(C)(C)N(Cc1ccc2c(c1)OCO2)C(=O)/C=C\S(=O)c1ccccc1 (centres undefined)	-10	-3	-23	19*	-2	2	-1	2
Cc1cc(C)n(CCCNC(=O)C(C)(C)Oc2ccc(Cl)cc2)n1	-2	-4	-5	0	0	0	/	/
CCOC(=O)N1CCC(N2CCCC(C(=O)c3cc(C)c(OC)c(C)c3)C2)CC1 (centres undefined)	6	-2	-10	-3	0	1	/	/
CCc1ccccc1NC(=O)c1ccccc1N1C(=O)C2C3C=CC(C3)C2C1=O (centres undefined)	0	3	-5	16*	-2	4	0	1
CN1CCN(S(=O)(=O)c2ccc(C(F)(F)F)cc2)C(c2ccccc2)C1 (centres undefined)	-4	-4	-15	15*	-1	-4	0	-1
CCOc1ccc(NC(=S)NCc2ccc3c(c2)OCO3)cc1	-3	1	8	15*	2	1	-1	1
C[C@@H](C(=O)Nc1nccs1)N1C(=O)C2CC=CCC2C1=O (some centres undefined)	1	3	-20	5	-2	2	/	/
CCC(c1nnnn1-c1ccc(OC)cc1)N1CCN(C/C=C/c2ccccc2)CC1 (centres undefined)	/	/	-7	15*	/	1	-1	24*
C=CCN1CCc2nc(N)sc2CC1	2	1	-44	50*	0	2	-1	151*
Cc1ccccc1Cn1c(=O)n(CCCC(=O)NCc2ccco2)c(=O)c2sccc21	7	6	-1	-3	1	4	/	/
Cc1ccc(NC(=O)C2CCCN2C(=O)OCc2ccccc2)cc1F (centres undefined)	7	4	-39	15*	-3	0	0	-5
O=[N+]([O-])c1c(Nc2ccccc2)ccc2nonc12	-6	-8	-20	23*	-1	0	0	-4
COc1ccc(Nc2nc(N)nc(CN3CCOCC3)n2)cc1	4	2	-6	-3	0	7	/	/
c1ccc2c(c1)ccc1nnc(-c3ccc4c(c3)OCO4)n12	-2	-6	0	18*	1	-3	0	0
COC(=O)c1ccc2c(=O)n(CCN3CCOCC3)c(SCC(=O)NCc3ccccc3)nc2c1	-6	-1	-29	16*	-1	-1	-1	-5
CCOC(=O)C1=C(C(=O)OCC)C2N(Cc3ccc(Br)cc3)c3ccccc3[C@@]23C[C@@H](C(=O)OC)N(S(=O)(=O)c2cccs2)C3=N1 (some centres undefined)	/	/	-21	/	/	0	/	/
NC(=O)c1nc(C(=O)N2CCN(c3ccccc3)CC2)c2ccccc2n1	6	3	9	18*	-1	17	-1	-6
SMILES	MC4R antag cAMP	B2AR ag	TAAR1 antag	m5-HT2A agonist	MC4R barr agon	TAAR1 ag	OPRM1 ag	m5-HT2A ag conf
CCOC(=O)C1=CCN(S(=O)(=O)c2ccccc2Cl)C1c1ccc(Cl)cc1 (centres undefined)	/	/	19	/	/	4	/	/
O=C(O)CCCCCNS(=O)(=O)c1ccc2c3c(cccc13)C(=O)N2	9	3	2	16*	-1	-1	-1	-3
COC(=O)[C@@H]1C[C@@]2(O)[C@H](O)[C@H](O)[C@H](O)C[C@H]2N1CC(c1ccccc1)c1ccccc1	3	-1	6	20*	-2	2	-1	0
CSC(=Nc1ccccc1)C(C#N)c1nc2ccccc2[nH]1 (centres undefined)	0	-5	-12	7	2	1	/	/
Cc1cc(C)cc(-n2c3ccc(NC(=O)Cc4cccc5ccccc45)cc3c(=O)n2C)c1	-2	/	-11	0	1	1	/	/
COC(=O)[C@@]12C[C@@H](CC(=O)N3CCOCC3)C(=O)N(Cc3ccc4c(c3)OCO4)C1=CCC(C)(C)C2	/	/	9	-2	/	1	/	/
Cn1ncc2c(Nc3ccc(O)cc3)nc(Cl)nc21	-9	2	-13	18*	0	7	-1	-3
CC(C)C[C@H]1COc2cc(N3CCOCC3)ccc2S(=O)(=O)N1	/	/	-5	/	/	2	/	/
CCCCC(=O)Nc1ccc(Cl)cc1F	7	/	-9	17*	0	2	0	2
O=C(NS(=O)(=O)c1ccc(Cl)cc1)c1ccccc1	14	4	11	15*	-2	1	0	0
COc1ccccc1-n1c(=O)c2c3c(sc2n2c(SC(C)C)nnc12)CCC3	-3	-3	7	16*	-1	-1	-1	4
CSc1ccc(/C=C/C(=O)OCC(=O)N2CCN(S(=O)(=O)c3ccc(C)cc3C)CC2)cc1	-1	-5	17	24*	-2	2	0	-2
